{"source": "paper PMC2217059", "about": "(The Journal of General Physiology, 1997)", "key": {"Na,K-ATPase [1]": {"molecular_target": "Na,K-ATPase", "conditions": "read-out: K diss, Na+-form (E1-form), I < 0.1 M, ref Nørby and Jensen, 1971, Hegyvary and Post, Jørgensen, 1975, Skou and Esmann, 1981; cited from earlier work"}, "Na,K-ATPase [2]": {"molecular_target": "T1, Na,K-ATPase (Sus scrofa, UniProt P05024)", "test": "Equilibrium binding of 14C-ADP to membrane-bound Na,K-ATPase", "design": "species or system pig", "conditions": "for Kd: read-out: K diss for ADP-binding", "how_it_was_run": "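The enzyme was membrane-bound Na,K-ATPase from pig kidney outer medulla, SDS-extracted. It was mixed on ice with water or Na+ salt in imidazole/sucrose/EDTA (pH 7.4), then with 14C-ADP (stock 40 μM) in Tris buffer (pH 6.3). NO3− and SO4 2− series used enzyme washed into buffer titrated with HNO3 or H2SO4. Final pH was 7.65–7.82 and basal I 78 mM. Samples were centrifuged at 100,000 g for 60 min at 0–2°C; bound ADP was total minus supernatant. Kdiss came from nonlinear regression with a common Bmax per series.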"}, "Na,K-ATPase [3]": {"molecular_target": "T1, Na,K-ATPase", "test": "Na,K-ATPase activity", "type": "biochemical, pig"}, "[4]": {"tested_on": "Na,K-ATPase mutant Lys480Glu", "conditions": "ref Wang and Farley, 1992; cited from earlier work"}, "[5]": {"tested_on": "Na,K-ATPase Asp369 substituted with Asn or Ala", "conditions": "Asp369 substituted with uncharged Asn or Ala; ref Pedersen et al., 1996; cited from earlier work"}, "[6]": {"conditions": "I around 0.1 M, cited from earlier work"}, "Na,K-ATPase [7]": {"molecular_target": "T1, Na,K-ATPase", "conditions": "cited from earlier work"}, "Na,K-ATPase [8]": {"molecular_target": "T1, Na,K-ATPase", "test": "K+-dependent p-nitrophenylphosphatase", "type": "biochemical, pig", "how_it_was_run": "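K+-pNPPase was assayed at 37°C, pH 7.4, in 30 mM histidine/HCl with 10 pmol enzyme·ml−1, 20 mM MgCl2, K+ salts and 10 mM Na2pNPP (basal I ~90 mM). Substrate-dependence runs varied Na2pNPP at 0.05–0.4 M KCl. After 3 min, reactions were stopped with ice-cold TCA (final 5%) and p-nitrophenol was measured. Blanks were reagent blanks without enzyme. Results are the mean of two to four experiments.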"}, "[9]": {"tested_on": "H+-translocating Mg-ATPases from tissues of higher plants", "conditions": "ref Sze, 1985, Jacoby, 1987, Blumwald et al.; cited from earlier work"}, "Na,K-ATPase [10]": {"molecular_target": "T1, Na,K-ATPase", "test": "Effect of NO3− on ADP-binding, competitive model of Fig. 4", "design": "species or system pig", "conditions": "line through (0,1); I 78–228 mM and constant I 178 mM", "how_it_was_run": "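ADP-binding affinities for pig kidney membrane Na,K-ATPase were determined by centrifugation binding at 0–2°C. Kdiss/KA was plotted against [NO3−] for the NaNO3 series (I 78–228 mM). […] A line through (0,1) was fitted, and KN for ENO3 was taken as the reciprocal slope.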"}}, "note": "Where “and” joins values, the source holds several entries; their conditions need not be identical. Identical values can stand only once. Like-named read-outs stand apart in the source and are kept apart here.", "data": [{"molecule": "Nc1ncnc2c1ncn2[C@@H]1O[C@H](COP(=O)(O)OP(=O)(O)O)[C@@H](O)[C@H]1O", "note": "[ADP]", "values": [{"measurement": "Kd", "setting": "Na,K-ATPase [1]", "result": "< 1000", "unit": "nM"}, {"measurement": "decrease of apparent affinity for ADP with salt", "setting": "Na,K-ATPase [2]; 0–0.5 M NaCl, Na2SO4, NaNO3, 0.1 M Na-acetate, NaSCN, NaClO4", "result": "up to 30 times"}, {"measurement": "Bmax of ADP-binding", "setting": "Na,K-ATPase [2]; Exp. A2, NaCl series, [Cl−] 119 mM, I 178 mM", "result": "1.20 ± 0.01", "unit": "µM"}, {"measurement": "Bmax of ADP-binding", "setting": "Na,K-ATPase [2]; Exp. A3, NaCl series, [Cl−] 219 mM, I 278 mM", "result": "1.20 ± 0.02", "unit": "µM"}, {"measurement": "Bmax of ADP-binding", "setting": "Na,K-ATPase [2]; Exp. A4, NaCl series, [Cl−] 319 mM, I 378 mM", "result": "1.13 ± 0.11", "unit": "µM"}, {"measurement": "Bmax of ADP-binding", "setting": "Na,K-ATPase [2]; Exp. A5, NaCl series, [Cl−] 394 mM, I 453 mM", "result": "1.29 ± 0.09", "unit": "µM"}, {"measurement": "Bmax of ADP-binding", "setting": "Na,K-ATPase [2]; Exp. A6, NaCl series, [Cl−] 469 mM, I 528 mM", "result": "1.20 ± 0.11", "unit": "µM"}, {"measurement": "Bmax of ADP-binding", "setting": "Na,K-ATPase [2]; Exp. A7, NaCl series, [Cl−] 519 mM, I 578 mM", "result": "0.98 ± 0.09", "unit": "µM"}, {"measurement": "Bmax of ADP-binding", "setting": "Na,K-ATPase [2]; Exp. B1, Na2SO4 series, [SO4 2−] 6 mM, I 78 mM", "result": "1.70 ± 0.04", "unit": "µM"}, {"measurement": "Bmax of ADP-binding", "setting": "Na,K-ATPase [2]; Exp. B2, Na2SO4 series, [SO4 2−] 6 mM, I 78 mM", "result": "1.73 ± 0.02", "unit": "µM"}, {"measurement": "Bmax of ADP-binding", "setting": "Na,K-ATPase [2]; Exp. B3, Na2SO4 series, [SO4 2−] 36 mM, I 168 mM", "result": "1.71 ± 0.02", "unit": "µM"}, {"measurement": "Bmax of ADP-binding", "setting": "Na,K-ATPase [2]; Exp. B4, Na2SO4 series, [SO4 2−] 66 mM, I 258 mM", "result": "1.77 ± 0.03", "unit": "µM"}, {"measurement": "Bmax of ADP-binding", "setting": "Na,K-ATPase [2]; Exp. B5, Na2SO4 series, [SO4 2−] 96 mM, I 348 mM", "result": "1.72 ± 0.06", "unit": "µM"}, {"measurement": "Bmax of ADP-binding", "setting": "Na,K-ATPase [2]; Exp. B6, Na2SO4 series, [SO4 2−] 126 mM, I 438 mM", "result": "1.96 ± 0.10", "unit": "µM"}, {"measurement": "Bmax of ADP-binding", "setting": "Na,K-ATPase [2]; Exp. B7, Na2SO4 series, [SO4 2−] 156 mM, I 528 mM", "result": "1.77 ± 0.08", "unit": "µM"}, {"measurement": "Bmax of ADP-binding", "setting": "Na,K-ATPase [2]; Exp. C1, NaNO3 series, [NO3−] 19 mM, I 78 mM", "result": "1.80 ± 0.02", "unit": "µM"}, {"measurement": "Bmax of ADP-binding", "setting": "Na,K-ATPase [2]; Exp. C2, NaNO3 series, [NO3−] 24 mM, I 83 mM", "result": "1.83 ± 0.03", "unit": "µM"}, {"measurement": "Bmax of ADP-binding", "setting": "Na,K-ATPase [2]; Exp. C3, NaNO3 series, [NO3−] 49 mM, I 108 mM", "result": "1.80 ± 0.03", "unit": "µM"}, {"measurement": "Bmax of ADP-binding", "setting": "Na,K-ATPase [2]; Exp. C4, NaNO3 series, [NO3−] 79 mM, I 138 mM", "result": "1.84 ± 0.04", "unit": "µM"}, {"measurement": "Bmax of ADP-binding", "setting": "Na,K-ATPase [2]; Exp. C5, NaNO3 series, [NO3−] 79 mM, I 138 mM", "result": "1.84 ± 0.01", "unit": "µM"}, {"measurement": "Bmax of ADP-binding", "setting": "Na,K-ATPase [2]; Exp. C6, NaNO3 series, [NO3−] 109 mM, I 168 mM", "result": "1.78 ± 0.06", "unit": "µM"}, {"measurement": "Bmax of ADP-binding", "setting": "Na,K-ATPase [2]; Exp. C7, NaNO3 series, [NO3−] 139 mM, I 198 mM", "result": "1.80 ± 0.06", "unit": "µM"}, {"measurement": "Bmax of ADP-binding", "setting": "Na,K-ATPase [2]; Exp. C8, NaNO3 series, [NO3−] 169 mM, I 228 mM", "result": "1.82 ± 0.08", "unit": "µM"}, {"measurement": "Kd", "setting": "Na,K-ATPase [2]; 19 mM Cl− + 100 mM Na+ salt of ClO4−, I 178 mM", "result": "38.6 ± 0.7", "unit": "µM"}, {"measurement": "Kd", "setting": "Na,K-ATPase [2]; 19 mM Cl− + 100 mM Na+ salt of NO3−, I 178 mM", "result": "3.24 ± 0.05", "unit": "µM"}, {"measurement": "Kd", "setting": "Na,K-ATPase [2]; 19 mM Cl− + 100 mM Na+ salt of SCN−, I 178 mM", "result": "18.3 ± 0.2", "unit": "µM"}, {"measurement": "Kd", "setting": "Na,K-ATPase [2]; 19 mM Cl− + 100 mM Na-acetate, I 178 mM", "result": "0.635 ± 0.004", "unit": "µM"}, {"measurement": "Kd", "setting": "Na,K-ATPase [2]; 19 mM Cl− + 100 mM NaCl (Cl−), I 178 mM", "result": "0.64 ± 0.007", "unit": "µM"}]}, {"molecule": "Nc1ncnc2c1ncn2[C@@H]1O[C@H](COP(=O)(O)OP(=O)(O)OP(=O)(O)O)[C@@H](O)[C@H]1O", "note": "[ATP]", "values": [{"measurement": "change of K m for ATP with increasing I", "setting": "Na,K-ATPase [3]; 20 mM KCl, [Mgtot] = [ATP] + 1 mM, 0.16–0.75 M NaCl, 37°C, pH 7.4", "result": "slight decrease"}, {"measurement": "reduction of affinity for ATP", "setting": "[4]", "result": "~10", "unit": "fold"}, {"measurement": "increase in affinity for ATP at the high-affinity site", "setting": "[5]", "result": "20–30 fold"}]}, {"molecule": "O=C(O)CN(CCN(CC(=O)O)CC(=O)O)CC(=O)O", "note": "[H2EDTA^2−]", "values": [{"measurement": "pKa", "setting": "[6]; ref Kortüm et al., 1961", "result": 6.5}]}, {"molecule": "[K+]", "note": "[K^+]", "values": [{"measurement": "K 0.5 for K+, chosen for the model", "setting": "Na,K-ATPase [7]; K+-pNPPase model with Na+/K+ competition, ref Beaugé et al., 1984", "result": 2, "unit": "mM"}]}, {"molecule": "O=[N+]([O-])O", "note": "[NO3 ^−]", "values": [{"measurement": "specific anion effect on K+-pNPPase activity", "setting": "Na,K-ATPase [8]; KNO3 compared with KCl, 10 mM Na2pNPP, also 25 mM pNPP", "result": "does not have any special effect"}, {"measurement": "K 0.5 of inhibition", "setting": "[9]", "result": "10 to 50", "unit": "mM"}, {"measurement": "slope of K diss/K A versus [NO3−]", "setting": "Na,K-ATPase [10]", "result": "0.0309 ± 0.0006 mM⁻¹ and 0.031 mM⁻¹"}]}, {"molecule": "O=S(=O)([O-])[O-].[Na+].[Na+]", "note": "[Na2SO4]", "values": [{"measurement": "inhibitory effect on Na,K-ATPase activity, less than that of NaCl", "setting": "Na,K-ATPase [3]; activity plotted versus I, 20 mM KCl, 3 mM ATP, 4 mM MgCl2", "result": "10–30%"}]}, {"molecule": "CC(=O)[O-].[Na+]", "note": "[Na-acetate]", "values": [{"measurement": "effect on Na,K-ATPase activity compared with NaCl", "setting": "Na,K-ATPase [3]; up to 800 mM, not shown", "result": "the same results as with NaCl"}]}, {"molecule": "NC(CO)(CO)CO", "note": "[TrisH^+]", "values": [{"measurement": "pKa", "setting": "[6]; ref Perrin, 1965", "result": 8.8}]}, {"molecule": "c1c[nH]cn1", "note": "[imidazoleH^+]", "values": [{"measurement": "pKa", "setting": "[6]; ref Perrin, 1965", "result": 7.5}]}, {"molecule": "O=[N+]([O-])c1ccc(OP(=O)(O)O)cc1", "note": "[pNPP, p-nitrophenylphosphate]", "values": [{"measurement": "K 0.5 for pNPP", "setting": "Na,K-ATPase [8]; 0.125 M ClO4−", "result": "~5.5", "unit": "mM"}, {"measurement": "K 0.5 for pNPP", "setting": "Na,K-ATPase [8]; 0.125 M Cl−", "result": "about 4.5 mM"}, {"measurement": "K m for pNPP", "setting": "Na,K-ATPase [8]; highest values reached with increasing [KCl] (0.05–0.6 M KCl), 37°C, pH 7.4", "result": "10–12 mM"}, {"measurement": "K m for pNPP", "setting": "Na,K-ATPase [7]; low ionic strength, ref Skou, 1974, Campos et al., 1988, Fig. 9 in this paper", "result": "2–3 mM"}]}]}
